This passage reports Ratio and MIC90 results from ChEMBL document CHEMBL4118076, “Azide-alkyne cycloaddition towards 1H-1,2,3-triazole-tethered gatifloxacin and isatin conjugates: Design, synthesis and in vitro anti-mycobacterial evaluation” (Eur J Med Chem, 2017).

What all share (assay type): functional
The nature of experiment [1]: Resistance index, ratio of MIC90 for multidrug resistant Mycobacterium tuberculosis to MIC90 for Mycobacterium tuberculosis H37Rv.
For experiment [2], the system named is Mycobacterium tuberculosis. Kind of experiment: Antimycobacterial activity against multidrug resistant Mycobacterium tuberculosis after 3 to 7 days by rapid direct susceptibility test. The method, boiled down:
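Two-fold DMSO dilutions, 0.0125 to 200 μg/mL for H37Rv and 0.062 to 128 μg/mL for the MDR strain (resistant to INH, RIF and ethambutol), mixed with suspension containing 4×10^-3 mg cells. Sealed plates incubated at 37 °C in a wet box. Growth was read visually under high magnification at 3 days and again 7 days later. MIC is the lowest concentration giving complete growth inhibition.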

For experiment [3], the system named is Mycobacterium tuberculosis. Kind of experiment: Potency index, ratio of rifampicin MIC90 to compound MIC90 for multidrug resistant Mycobacterium tuberculosis.
Experiment [4] has as its system Mycobacterium tuberculosis. Kind of experiment: Potency index, ratio of isoniazid MIC90 to compound MIC90 for multidrug resistant Mycobacterium tuberculosis.
Experiment [5] concerns Mycobacterium tuberculosis. Kind of experiment: Potency index, ratio of gatifloxacin MIC90 to compound MIC90 for multidrug resistant Mycobacterium tuberculosis.

Each structure is given as a SMILES string. Converted amounts (≈) assume the structure as drawn.

Regarding `COc1c(N2CCN(Cc3cn(CCN4C(=O)C(=O)c5cc(F)ccc54)nn3)C(C)C2)c(F)cc2c(=O)c(C(=O)O)cn(C3CC3)c12` (centres undefined), the Ratio in experiment [1] was less than 1. Further, in experiment [2], the MIC90 (commonly an inhibitory concentration at the 90% level, which refers to growth in some studies and to a panel of isolates in others) stood at 0.5 µg/mL (≈ 0.772 µM).
Taken in the same sequence, the figures for `CO/N=C1\C(=O)N(CCn2cc(CN3CCN(c4c(F)cc5c(=O)c(C(=O)O)cn(C6CC6)c5c4OC)CC3C)nn2)c2ccc(C)cc21` (centres undefined) were less than 1 and 0.5 µg/mL (≈ 0.743 µM).
For `COc1c(N2CCN(Cc3cn(CCN4C(=O)C(=O)c5cc(C)ccc54)nn3)C(C)C2)c(F)cc2c(=O)c(C(=O)O)cn(C3CC3)c12` (centres undefined), in experiment [1], the Ratio is less than 1. Also, the MIC90 in experiment [2] amounted to 1 µg/mL (≈ 1.55 µM).
Take `COc1c(N2CCN(Cc3cn(CCN4C(=O)C(=O)c5ccccc54)nn3)C(C)C2)c(F)cc2c(=O)c(C(=O)O)cn(C3CC3)c12` (centres undefined): the MIC90 in experiment [2] amounted to 4 µg/mL (≈ 6.35 µM).
With `CO/N=C1\C(=O)N(CCn2cc(CN3CCN(c4c(F)cc5c(=O)c(C(=O)O)cn(C6CC6)c5c4OC)CC3C)nn2)c2ccc(F)cc21` (centres undefined), the Ratio result in experiment [3], in experiment [4] and in experiment [5] was “>=4 - 512” throughout. In addition, the MIC90 in experiment [2] stood at 0.25 µg/mL (≈ 0.369 µM).
Compound `COc1c(N2CCN(Cc3cn(CCN4C(=O)C(=O)c5cc(Cl)ccc54)nn3)C(C)C2)c(F)cc2c(=O)c(C(=O)O)cn(C3CC3)c12` (centres undefined) registered an MIC90 in experiment [2] of 0.5 µg/mL (≈ 0.753 µM).
Same read-out and setting: the value for `COc1c(N2CCN(Cc3cn(CCN4C(=O)/C(=N\O)c5cc(F)ccc54)nn3)C(C)C2)c(F)cc2c(=O)c(C(=O)O)cn(C3CC3)c12` (centres undefined) was 1 µg/mL (≈ 1.51 µM); that for `CO/N=C1\C(=O)N(CCn2cc(CN3CCN(c4c(F)cc5c(=O)c(C(=O)O)cn(C6CC6)c5c4OC)CC3C)nn2)c2ccccc21` (centres undefined) was 1 µg/mL (≈ 1.52 µM); that for `COc1c(N2CCNC(C)C2)c(F)cc2c(=O)c(C(=O)O)cn(C3CC3)c12` (centres undefined) [GATIFLOXACIN] was 1 µg/mL (≈ 2.66 µM).
The same measure, in the same setting: the value for `COc1c(N2CCN(Cc3cn(CCN4C(=O)/C(=N\O)c5cc(Cl)ccc54)nn3)C(C)C2)c(F)cc2c(=O)c(C(=O)O)cn(C3CC3)c12` (centres undefined) was 2 µg/mL (≈ 2.95 µM); that for `COc1c(N2CCN(Cc3cn(CCN4C(=O)/C(=N\O)c5ccccc54)nn3)C(C)C2)c(F)cc2c(=O)c(C(=O)O)cn(C3CC3)c12` (centres undefined) was 8 µg/mL (≈ 12.4 µM); that for `COc1c(N2CCN(Cc3cn(CCN4C(=O)/C(=N\O)c5cc(C)ccc54)nn3)C(C)C2)c(F)cc2c(=O)c(C(=O)O)cn(C3CC3)c12` (centres undefined) was 8 µg/mL (≈ 12.1 µM).
Consider `CO[C@H]1/C=C/O[C@@]2(C)Oc3c(C)c(O)c4c(O)c(c(/C=N/N5CCN(C)CC5)c(O)c4c3C2=O)NC(=O)/C(C)=C\C=C\[C@H](C)[C@H](O)[C@@H](C)[C@@H](O)[C@@H](C)[C@H](OC(C)=O)[C@@H]1C` [RIFAMPIN], for which the MIC90 in experiment [2] worked out at 32 µg/mL (≈ 38.9 µM).
Take `NNC(=O)c1ccncc1` [ISONIAZID]: the MIC90 in experiment [2] is greater than 128 µg/mL.
Regarding `CO/N=C1\C(=O)N(CCn2cc(CN3CCN(c4c(F)cc5c(=O)c(C(=O)O)cn(C6CC6)c5c4OC)CC3C)nn2)c2ccc(Cl)cc21` (centres undefined), the Ratio entry in experiment [3], in experiment [4] and in experiment [5] was “>=4 - 512” in each case. Moreover, the MIC90 in experiment [2] was 0.25 µg/mL (≈ 0.361 µM).
